Where two headings read alike, the source gives them in different places.
Key:
[1] = blood-to-lumen jejunal 51Cr-EDTA clearance; format: in vivo; settings: hypotonic perfusate (100 mOsm) with lidocaine, rat SPIP, test vs control period
In short: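 Male Wistar Han rats (299–395 g) anaesthetised with inactin (180 mg/kg i.p., 5% w/v), body temperature held at 37.5 ± 0.5 °C, arterial pressure monitored. The proximal jejunal segment (about 10 cm) was single-pass perfused at 0.2 mL/min at 37 °C. A 30-min PBS stabilisation reached steady plasma 51Cr-EDTA. Then came 60 min of isotonic pH 7.4 control buffer holding both peptides, followed by 75 min of hypotonic (100 mOsm) perfusate with lidocaine 1 mg/mL. Clearance was computed as blood-to-lumen 51Cr-EDTA transport per 100 g wet jejunal tissue, expressed as the ratio of mean test-period (60 min) to mean control-period (45 min) values. n = 6 rats.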

[2] = compatibility/stability of study drugs in perfusion solution; format: physicochemical; settings: solution pH 6.5, 37 °C; for concentration in perfusion solution, after: after 4 h; for concentration in perfusion solution, before: before 4 h
[3] = cited from earlier work; for basal permeability: recent rat SPIP study with transcellular PEs; for effect of transcellular PEs on jejunal permeability: sodium dodecyl sulfate (SDS) and caprate, rat SPIP in vivo
[4] = n-octanol-water coefficient; ref 22 (enalaprilat), ref 23 (hexarelin); cited from earlier work
[5] = dissociation constant; cited from earlier work
[6] = ref 22 (enalaprilat), ref 23 (hexarelin); cited from earlier work
[7] = Pefabloc SC at 0.3 mg/mL, in rat; cited from earlier work
[8] = rat single-pass intestinal perfusion; format: in vivo; settings: with EDTA at 1 mg/mL or the two hypotonic (100 mOsm) perfusion solutions with or without lidocaine; rat SPIP, n = 6
[9] = cited from earlier work

Compound	concentration in perfusion solution, after [2] [µM]	concentration in perfusion solution, before [2] [µM]	basal permeability [3]	effect of transcellular PEs on jejunal permeability [3]	LogP [4]	HBA (hydrogen bond acceptor) [6]	HBD (hydrogen bond donor) [6]	further results
O=C([O-])CN(CCN(CC(=O)[O-])CC(=O)[O-])CC(=O)[O-].[51Cr+3] [51Cr-EDTA, ^51chromium-labeled EDTA]	–	–	–	–	–	–	–	increase in CLCr-EDTA (permeability) [1]: 15 fold
C[C@H](N[C@@H](CCc1ccccc1)C(=O)O)C(=O)N1CCC[C@H]1C(=O)O [Enalaprilat]	84.8	83.9	0.013 ± 0.009 × 10^−4 cm/s	substantially increased	−0.13	6	3	pKa (footnote a, Acid) [5]: 7.84; pKa (footnote b, Base) [5]: 3.17
Cl.NCCc1ccc(S(=O)(=O)F)cc1 [Pefabloc SC]	–	–	–	–	–	–	–	inhibition of the intestinal degradation of hexarelin [7]: completely inhibits
Hexarelin	33.9	29.9	0.0019 ± 0.0013 × 10^−4 cm/s	unaffected	0.73	9	11	Peff ratio (baseline vs. test) [8]: no increase; PSA (polar surface area) [6]: 300
desmopressin	–	–	–	–	–	–	–	bioavailability of the given oral dose [9]: 0.1%
semaglutide	–	–	–	–	–	–	–	terminal half-life in plasma [9]: ~1 week; bioavailability of the given oral dose ([9]; with SNAC): 0.4%–1.0
